# Marks after values point to notes of the source that are not given here.
# Experiments:
# [1] = tested on: A549 human lung cancer cell line; assay: Differential cytotoxicity
# Non-enzymatic stability = type: physicochemical; settings: for percent BAPC hydrolysis/cleavage (non-enzymatic) in phosphate buffer: pH 7.4, 48 h
# tubulin = assay: Inhibition of [3H]colchicine binding to tubulin; settings: 1.0 μM tubulin, 5.0 μM [3H]colchicine
# How it was run: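 Incubation was 10 min at 37 °C, when control binding is about 50% complete. Bound ligand was collected on paired filters and scintillation-counted at least 18 h later. Counts were corrected for filter-bound colchicine without tubulin, and percent inhibition was calculated against no-inhibitor controls.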
# [2] = target: T1, Rat NADPH-cytochrome P450 oxidoreductase (POR) supersomes (Rattus norvegicus, UniProt P00388); assay: NADPH-cytochrome P450 oxidoreductase cleavage assay; type: in vitro ADME; settings: for percent BAPC cleavage by POR: 90 min, anaerobic, 37 °C, NC = no cleavage observed
# T1 sequence (P00388 1-678): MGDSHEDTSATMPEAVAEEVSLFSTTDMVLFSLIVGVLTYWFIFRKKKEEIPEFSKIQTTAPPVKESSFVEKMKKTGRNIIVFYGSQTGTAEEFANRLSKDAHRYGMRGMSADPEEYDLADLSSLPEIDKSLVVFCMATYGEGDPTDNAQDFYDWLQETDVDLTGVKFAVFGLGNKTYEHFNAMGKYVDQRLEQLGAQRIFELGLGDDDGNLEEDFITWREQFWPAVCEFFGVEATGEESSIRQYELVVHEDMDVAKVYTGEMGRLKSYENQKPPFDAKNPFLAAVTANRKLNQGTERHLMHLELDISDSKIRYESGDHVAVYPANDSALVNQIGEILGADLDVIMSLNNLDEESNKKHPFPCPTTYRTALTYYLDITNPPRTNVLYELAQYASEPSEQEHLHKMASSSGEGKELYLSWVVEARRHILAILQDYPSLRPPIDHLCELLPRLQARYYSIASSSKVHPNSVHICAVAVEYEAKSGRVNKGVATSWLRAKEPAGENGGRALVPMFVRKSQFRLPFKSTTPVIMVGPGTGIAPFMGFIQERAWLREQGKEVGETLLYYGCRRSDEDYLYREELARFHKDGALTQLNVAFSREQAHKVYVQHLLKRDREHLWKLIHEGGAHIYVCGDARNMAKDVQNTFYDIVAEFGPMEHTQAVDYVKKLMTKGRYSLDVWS
# [3] = tested on: orthotopic 4T1-luc breast tumors; assay: In vivo dynamic bioluminescence imaging; set-up: species or system BALB/c mice; settings: 180 mg/kg IP single dose
# How it was run: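 Cells: 4T1-luc, firefly luciferase-expressing, grown in RPMI1640 with 10% FBS. 10⁶ cells in PBS with 30% Matrigel were implanted into the left upper ventral mammary fat pad of female BALB/cJ mice and grown 11 days to 10–12 mm. Baseline BLI was taken under 2% isoflurane after SC D-luciferin (120 mg/kg). Then a single IP dose of test compound was given (180 mg/kg in DPS, n=3), with vehicle and combretastatin A-4 phosphate (120 mg/kg) controls. Imaging (~20 min) was repeated at 4, 24 and 48 h with fresh luciferin, comparing area under the light-emission curve.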
# 4T1-luc tumors = assay: H&E histology of harvested tumors; type: in vivo, BALB/c mice; settings: 180 mg/kg IP
# How it was run: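 4T1-luc orthotopic mammary fat pad tumors in female BALB/cJ mice were dosed once IP with test compound (180 mg/kg in DPS vehicle). Tumors were harvested at 72 h, or after further imaging at 96 h, when survivors were killed by cervical dislocation under isoflurane. They were stained with hematoxylin and eosin. Each tumor's histology was matched to its BLI response.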
molecule,measurement,setting,value
Nc1n[n+]([O-])c2ccccc2[n+]1[O-] [Tirapazamine],hypoxia cytotoxicity ratio (HCR),[1]; assays in which drug was washed out after 4 h,> 62
"COc1cc(/C=C\c2ccc(OC)c3c2OC(c2ccc([N+](=O)[O-])s2)O3)cc(OC)c1OC (centres unmarked) [compound 35, (Z)-4-Methoxy-2-(5-nitrothiophen-2-yl)-7-(3,4,5-trimethoxystyryl)-benzo[d][1,3]dioxole]",percent BAPC hydrolysis/cleavage (non-enzymatic) in phosphate buffer,Non-enzymatic stability,0%
"COc1ccc(/C=C\c2cc(OC)c(OC)c(OC)c2)c(OC(C)c2ccc([N+](=O)[O-])s2)c1O (centres unmarked) [compound 38, (Z)-6-Methoxy-2-(1-(5-nitrothiophen-2-yl)ethoxy)-3-(3,4,5-trimethoxystyryl)phenol]",percent BAPC hydrolysis/cleavage (non-enzymatic) in phosphate buffer,Non-enzymatic stability,0.5^c %
Br.O=[N+]([O-])c1nccn1CC(O)CNCCBr (centres unmarked) [RB6145],hypoxia cytotoxicity ratio (HCR),"[1]; A549, GI50 oxic versus anoxic, drug removal step omitted",>3.7
"COc1ccc(/C=C\c2cc(OC)c(OC)c(OC)c2)cc1O [compound 42, combretastatin A-4]",inhibition of colchicine binding % inhibition ± SD,tubulin; compound at 1 μM,84±2%
same,inhibition of colchicine binding % inhibition ± SD,tubulin; compound at 5 μM,97±0.7%
"COc1ccc(/C=C\c2cc(OC)c(OC)c(OC)c2)c(OC(C)(C)c2ccc([N+](=O)[O-])s2)c1O [compound 41, (Z)-6-Methoxy-2-((2-(5-nitrothiophen-2-yl)propan-2-yl)oxy)-3-(3,4,5-trimethoxystyryl)phenol]",spontaneous hydrolysis in pH 7.4 buffer,Non-enzymatic stability; first 150 min,no apparent spontaneous hydrolysis
same,hydrolysis in pH 7.4 buffer,Non-enzymatic stability; incubated 24–48 h,mostly hydrolyzed
same,percent BAPC hydrolysis/cleavage (non-enzymatic) in phosphate buffer,Non-enzymatic stability,100%
"COc1ccc(/C=C\c2cc(OC)c(OC)c(OC)c2)cc1OC(C)(C)c1ccc([N+](=O)[O-])s1 [compound 45, (Z)-2-(2-(2-Methoxy-5-(3,4,5-trimethoxystyryl)phenoxy)propan-2-yl)-5-nitrothiophene]",percent BAPC cleavage by POR,[2],25%
same,cleavage by POR supersomes,"[2]; 24 h, anaerobic conditions",Complete cleavage
same,stability in phosphate buffer,"Non-enzymatic stability; pH 7.4, 24 h",stable
same,decrease in light emission (BLI),"[3]; 4 h, two of three mice",> 80%
same,depression of light emission (BLI),"[3]; 24 h, the two responding tumors",> 75%
same,light emission (BLI) recovery,"[3]; by 48 h, the two responding tumors",substantial recovery
same,tumor necrosis (H&E),4T1-luc tumors; BLI-unresponsive tumor,47%
same,tumor necrosis (H&E),4T1-luc tumors; tumor showing a strong BLI signal response,55%
"COc1cc(/C=C\c2ccc(OC)c(OC(C)c3ccc([N+](=O)[O-])s3)c2O)cc(OC)c1OC (centres unmarked) [compound 40, (Z)-3-Methoxy-2-(1-(5-nitrothiophen-2-yl)ethoxy)-6-(3,4,5-trimethoxystyryl)phenol]",percent BAPC hydrolysis/cleavage (non-enzymatic) in phosphate buffer,Non-enzymatic stability,0^c %
"(Z)-3-Methoxy-2-(2-(5-nitrothiophen-2-yl)propoxy)-6-(3,4,5-trimethoxystyryl)-phenyl-4-methylbenzenesulfonate [compound 23]",percent BAPC cleavage by POR,[2],13.5%
same,percent BAPC hydrolysis/cleavage (non-enzymatic) in phosphate buffer,Non-enzymatic stability,0.84%
"COc1cc(/C=C\c2ccc(OC)c(OCc3ccc([N+](=O)[O-])s3)c2O)cc(OC)c1OC [compound 39, (Z)-3-Methoxy-2-((5-nitrothiophen-2-yl)methoxy)-6-(3,4,5-trimethoxystyryl)phenol]",percent BAPC hydrolysis/cleavage (non-enzymatic) in phosphate buffer,Non-enzymatic stability,0^b %
"COc1cc(/C=C\c2ccc(OC)c3c2OC(C)(c2ccc([N+](=O)[O-])s2)O3)cc(OC)c1OC (centres unmarked) [compound 36, (Z)-4-Methoxy-2-methyl-2-(5-nitrothiophen-2-yl)-7-(3,4,5-trimethoxystyryl)-benzo[d][1,3]dioxole]",percent BAPC hydrolysis/cleavage (non-enzymatic) in phosphate buffer,Non-enzymatic stability,0%
"COc1ccc(/C=C\c2cc(OC)c(OC)c(OC)c2)c(OCc2ccc([N+](=O)[O-])s2)c1O [compound 37, (Z)-6-Methoxy-2-((5-nitrothiophen-2-yl)methoxy)-3-(3,4,5-trimethoxystyryl)phenol]",percent BAPC hydrolysis/cleavage (non-enzymatic) in phosphate buffer,Non-enzymatic stability,0^b %

# Reference: paper PMC7644341 (Journal of natural products, 2020)
